Data taken from ChEMBL document CHEMBL4334458, “Design, synthesis and antibacterial evaluation of novel 15-membered 11a-azahomoclarithromycin derivatives with the 1, 2, 3-triazole side chain” (Eur J Med Chem, 2019).
Values after ≈ are worked out from the molar mass of the structure shown.

Columns and labels:
Format in all cases: functional
[1] = test system: Staphylococcus aureus; assay: Antibacterial activity against erythromycin-susceptible Staphylococcus aureus ATCC 25923 incubated for 24 hrs by broth dilution method; conditions: ATCC 25923, 24 h
Summary of the method: (§1)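 CLSI broth microdilution in cation-adjusted Mueller-Hinton broth. Twofold dilutions spanned 0.25–128 or 0.5–256 µg/mL, with CAM and AZM as controls. Log-phase bacteria were added and incubated 24 h at 37 °C. MIC was read by turbidity as the concentration of the last clear well.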

[2] = test system: Streptococcus pyogenes; assay: Antibacterial activity against erythromycin-susceptible Streptococcus pyogenes 1 clinical isolate incubated for 24 hrs by broth dilution method; summary of the method: as §1
[3] = test system: Escherichia coli; assay: Antibacterial activity against penicillin-susceptible Escherichia coli ATCC 25922 incubated for 24 hrs by broth dilution method; conditions: ATCC 25922, 24 h; summary of the method: as §1
[4] = test system: Pseudomonas aeruginosa; assay: Antibacterial activity against penicillin-susceptible Pseudomonas aeruginosa ATCC 27853 incubated for 24 hrs by broth dilution method; conditions: ATCC 27853, 24 h; summary of the method: as §1
[5] = test system: Bacillus subtilis; assay: Antibacterial activity against penicillin-susceptible Bacillus subtilis ATCC 9372 incubated for 24 hrs by broth dilution method; conditions: ATCC 9372, 24 h; summary of the method: as §1
[6] = test system: Staphylococcus aureus; assay: Antibacterial activity against penicillin-resistant Staphylococcus aureus ATCC 31007 incubated for 24 hrs by broth dilution method; conditions: ATCC 31007, 24 h
[7] = test system: Staphylococcus aureus; assay: Antibacterial activity against methicillin-resistant Staphylococcus aureus ATCC 43300 incubated for 24 hrs by broth dilution method; conditions: ATCC 43300, 24 h
[8] = test system: Streptococcus pneumoniae; assay: Antibacterial activity against erythromycin-resistant Streptococcus pneumoniae B1 expressing the ermB incubated for 24 hrs by broth dilution method
[9] = test system: Streptococcus pneumoniae; assay: Antibacterial activity against erythromycin-resistant Streptococcus pneumoniae AB11 expressing the ermB and mefA incubated for 24 hrs by broth dilution method
[10] = test system: Streptococcus pyogenes; assay: Antibacterial activity against erythromycin-resistant Streptococcus pyogenes 2 clinical isolate incubated for 24 hrs by broth dilution method

**Q.** Which MIC [1] does the source give for `COc1ccc(-n2cc(COC[C@@H]3CN(C)C[C@@H](C)[C@@H](O)[C@H](C)C[C@@](C)(OC)[C@H](O[C@@H]4O[C@H](C)C[C@H](N(C)C)[C@H]4O)[C@@H](C)[C@H](O[C@H]4C[C@@](C)(OC)[C@@H](O)[C@H](C)O4)[C@@H](C)C(=O)O3)nn2)cc1` here?
**A.** Its MIC is 8 µg/mL (≈ 8.68 µM).

**Q.** What about the MIC [2] of the same molecule?
**A.** Its MIC is 4 µg/mL (≈ 4.34 µM).

**Q.** And the MIC [3]?
**A.** The MIC was 128 µg/mL (≈ 139 µM).

**Q.** What about the MIC [4] of the same molecule?
**A.** The MIC was 128 µg/mL (≈ 139 µM).

**Q.** What about the MIC [5] of the same molecule?
**A.** The MIC was 2 µg/mL (≈ 2.17 µM).

**Q.** And the MIC [6]?
**A.** Its MIC is 256 µg/mL (≈ 278 µM).

**Q.** And the MIC [7]?
**A.** Its MIC is 256 µg/mL (≈ 278 µM).

**Q.** And the MIC [8]?
**A.** The MIC was 256 µg/mL (≈ 278 µM).

**Q.** And the MIC [9]?
**A.** The MIC was 128 µg/mL (≈ 139 µM).

**Q.** What about the MIC [10] of the same molecule?
**A.** Its MIC is 128 µg/mL (≈ 139 µM).

**Q.** How did the MIC [1] turn out when `CO[C@]1(C)C[C@@H](C)[C@H](O)[C@H](C)CN(C)C[C@@H](Cn2cc(-c3ccc(Cl)cc3)nn2)OC(=O)[C@H](C)[C@@H](O[C@H]2C[C@@](C)(OC)[C@@H](O)[C@H](C)O2)[C@H](C)[C@H]1O[C@@H]1O[C@H](C)C[C@H](N(C)C)[C@H]1O` was run?
**A.** Its MIC is 8 µg/mL (≈ 8.92 µM).

**Q.** What about the MIC [2] of the same molecule?
**A.** The MIC was 2 µg/mL (≈ 2.23 µM).

**Q.** What about the MIC [3] of the same molecule?
**A.** The MIC was 128 µg/mL (≈ 143 µM).

**Q.** What about the MIC [4] of the same molecule?
**A.** Its MIC is > 128 µg/mL.

**Q.** And the MIC [5]?
**A.** Its MIC is 16 µg/mL (≈ 17.8 µM).

**Q.** And the MIC [6]?
**A.** Its MIC is 64 µg/mL (≈ 71.4 µM).

**Q.** What about the MIC [7] of the same molecule?
**A.** Its MIC is 64 µg/mL (≈ 71.4 µM).

**Q.** And the MIC [8]?
**A.** Its MIC is 64 µg/mL (≈ 71.4 µM).

**Q.** And the MIC [9]?
**A.** Its MIC is 64 µg/mL (≈ 71.4 µM).

**Q.** What about the MIC [10] of the same molecule?
**A.** Its MIC is 32 µg/mL (≈ 35.7 µM).

**Q.** For `CO[C@]1(C)C[C@@H](C)[C@H](O)[C@H](C)CN(C)C[C@@H](COCc2cn(-c3ccccn3)nn2)OC(=O)[C@H](C)[C@@H](O[C@H]2C[C@@](C)(OC)[C@@H](O)[C@H](C)O2)[C@H](C)[C@H]1O[C@@H]1O[C@H](C)C[C@H](N(C)C)[C@H]1O`, which MIC [1] is on record?
**A.** Its MIC is 2 µg/mL (≈ 2.24 µM).

**Q.** And the MIC [2]?
**A.** The MIC was 2 µg/mL (≈ 2.24 µM).

**Q.** What about the MIC [3] of the same molecule?
**A.** The MIC was 128 µg/mL (≈ 143 µM).

**Q.** And the MIC [4]?
**A.** Its MIC is 128 µg/mL (≈ 143 µM).

**Q.** And the MIC [5]?
**A.** The MIC was 0.5 µg/mL (≈ 0.56 µM).

**Q.** What about the MIC [6] of the same molecule?
**A.** Its MIC is > 256 µg/mL.

**Q.** And the MIC [7]?
**A.** The MIC was > 256 µg/mL.

**Q.** What about the MIC [8] of the same molecule?
**A.** Its MIC is > 256 µg/mL.

**Q.** And the MIC [9]?
**A.** The MIC was 128 µg/mL (≈ 143 µM).

**Q.** And the MIC [10]?
**A.** The MIC was 128 µg/mL (≈ 143 µM).

**Q.** Which results are given for `COc1ccc(-c2cn(C[C@H]3COC(=O)[C@H](C)[C@@H](O[C@H]4C[C@@](C)(OC)[C@@H](O)[C@H](C)O4)[C@H](C)[C@@H](O[C@@H]4O[C@H](C)C[C@H](N(C)C)[C@H]4O)[C@](C)(OC)C[C@@H](C)[C@H](O)[C@H](C)CN3C)nn2)cc1`?
**A.** MIC [1]: 64 µg/mL (≈ 71.7 µM); MIC [2]: 4 µg/mL (≈ 4.48 µM); MIC [3]: > 128 µg/mL; MIC [4]: > 128 µg/mL; MIC [5]: 32 µg/mL (≈ 35.9 µM); MIC [6]: 256 µg/mL (≈ 287 µM); MIC [7]: 256 µg/mL (≈ 287 µM); MIC [8]: 256 µg/mL (≈ 287 µM); MIC [9]: 64 µg/mL (≈ 71.7 µM); MIC [10]: 256 µg/mL (≈ 287 µM)

**Q.** Which results are given for `COc1ccc(-n2cc(COC[C@H]3CN(C)C[C@@H](C)[C@@H](O)[C@H](C)C[C@@](C)(OC)[C@H](O[C@@H]4O[C@H](C)C[C@H](N(C)C)[C@H]4O)[C@@H](C)[C@H](O[C@H]4C[C@@](C)(OC)[C@@H](O)[C@H](C)O4)[C@@H](C)C(=O)O3)nn2)cc1`?
**A.** MIC [1]: 1 µg/mL (≈ 1.08 µM); MIC [2]: 0.25 µg/mL (≈ 0.271 µM); MIC [3]: 64 µg/mL (≈ 69.4 µM); MIC [4]: 16 µg/mL (≈ 17.4 µM); MIC [5]: 0.5 µg/mL (≈ 0.542 µM); MIC [6]: > 256 µg/mL; MIC [7]: > 256 µg/mL; MIC [8]: > 256 µg/mL; MIC [9]: 64 µg/mL (≈ 69.4 µM); MIC [10]: 128 µg/mL (≈ 139 µM)

**Q.** Which MIC [1] does the source give for `CO[C@]1(C)C[C@@H](C)[C@H](O)[C@H](C)CN(C)[C@H](Cn2cc(-c3ccc(Cl)cc3)nn2)COC(=O)[C@H](C)[C@@H](O[C@H]2C[C@@](C)(OC)[C@@H](O)[C@H](C)O2)[C@H](C)[C@H]1O[C@@H]1O[C@H](C)C[C@H](N(C)C)[C@H]1O` here?
**A.** Its MIC is 8 µg/mL (≈ 8.92 µM).

**Q.** And the MIC [2]?
**A.** The MIC was 8 µg/mL (≈ 8.92 µM).

**Q.** What about the MIC [3] of the same molecule?
**A.** The MIC was 128 µg/mL (≈ 143 µM).

**Q.** What about the MIC [4] of the same molecule?
**A.** Its MIC is > 128 µg/mL.

**Q.** And the MIC [5]?
**A.** Its MIC is 8 µg/mL (≈ 8.92 µM).

**Q.** And the MIC [6]?
**A.** The MIC was 64 µg/mL (≈ 71.4 µM).

**Q.** And the MIC [7]?
**A.** The MIC was 64 µg/mL (≈ 71.4 µM).

**Q.** What about the MIC [8] of the same molecule?
**A.** The MIC was 64 µg/mL (≈ 71.4 µM).

**Q.** What about the MIC [9] of the same molecule?
**A.** The MIC was 64 µg/mL (≈ 71.4 µM).

**Q.** What about the MIC [10] of the same molecule?
**A.** The MIC was 32 µg/mL (≈ 35.7 µM).

**Q.** Which results are given for `CO[C@]1(C)C[C@@H](C)[C@H](O)[C@H](C)CN(C)C[C@@H](COCc2cn(-c3cccc(C(F)(F)F)c3)nn2)OC(=O)[C@H](C)[C@@H](O[C@H]2C[C@@](C)(OC)[C@@H](O)[C@H](C)O2)[C@H](C)[C@H]1O[C@@H]1O[C@H](C)C[C@H](N(C)C)[C@H]1O`?
**A.** MIC [1]: 8 µg/mL (≈ 8.33 µM); MIC [2]: 4 µg/mL (≈ 4.17 µM); MIC [3]: 128 µg/mL (≈ 133 µM); MIC [4]: > 128 µg/mL; MIC [5]: 2 µg/mL (≈ 2.08 µM); MIC [6]: 64 µg/mL (≈ 66.7 µM); MIC [7]: 32 µg/mL (≈ 33.3 µM); MIC [8]: 32 µg/mL (≈ 33.3 µM); MIC [9]: 16 µg/mL (≈ 16.7 µM); MIC [10]: 32 µg/mL (≈ 33.3 µM)

**Q.** With `CCc1ccc(-n2cc(COC[C@H]3CN(C)C[C@@H](C)[C@@H](O)[C@H](C)C[C@@](C)(OC)[C@H](O[C@@H]4O[C@H](C)C[C@H](N(C)C)[C@H]4O)[C@@H](C)[C@H](O[C@H]4C[C@@](C)(OC)[C@@H](O)[C@H](C)O4)[C@@H](C)C(=O)O3)nn2)cc1` as the molecule, how does the MIC [1] read?
**A.** Its MIC is 0.5 µg/mL (≈ 0.543 µM).

**Q.** What about the MIC [2] of the same molecule?
**A.** Its MIC is 0.5 µg/mL (≈ 0.543 µM).

**Q.** What about the MIC [3] of the same molecule?
**A.** Its MIC is 64 µg/mL (≈ 69.6 µM).

**Q.** And the MIC [4]?
**A.** The MIC was 16 µg/mL (≈ 17.4 µM).

**Q.** What about the MIC [5] of the same molecule?
**A.** The MIC was ≤ 0.25 µg/mL.

**Q.** What about the MIC [6] of the same molecule?
**A.** Its MIC is 128 µg/mL (≈ 139 µM).

**Q.** And the MIC [7]?
**A.** Its MIC is 128 µg/mL (≈ 139 µM).

**Q.** What about the MIC [8] of the same molecule?
**A.** Its MIC is 128 µg/mL (≈ 139 µM).

**Q.** And the MIC [9]?
**A.** The MIC was 32 µg/mL (≈ 34.8 µM).

**Q.** And the MIC [10]?
**A.** The MIC was 64 µg/mL (≈ 69.6 µM).
